Results on seven molecules are retold here after ChEMBL document CHEMBL1275375, “Properties and synthesis of 2-{2-fluoro (or bromo)-4-[(2-oxocyclopentyl)methyl]phenyl}propanoic acid: nonsteroidal anti-inflammatory drugs with low membrane permeabilizing and gastric lesion-producing activities” (J Med Chem, 2010).

The term IC50 denotes the point on the concentration scale where inhibition reaches its midpoint.

Activity calls are given as the source filed them. No cut-off for these calls is given here.

The species entered for one data set is Homo sapiens. The data set can be described thus: Selectivity ratio of IC50 for human COX1-derived TXB2 biosynthesis to IC50 for human COX2-derived PGE2 biosynthesis. The gist of the method: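 Human whole blood assay of COX-1- and COX-2-derived PG biosynthesis. IC50 taken from a four-parameter logistic fit of dose-response curves. Ratio is COX-1 IC50 / COX-2 IC50. Mean ± SEM, n = 3.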

For data set [1], the target named is T1, Prostaglandin G/H synthase 2 (Homo sapiens, UniProt P35354).
T1 sequence (P35354 whole entry): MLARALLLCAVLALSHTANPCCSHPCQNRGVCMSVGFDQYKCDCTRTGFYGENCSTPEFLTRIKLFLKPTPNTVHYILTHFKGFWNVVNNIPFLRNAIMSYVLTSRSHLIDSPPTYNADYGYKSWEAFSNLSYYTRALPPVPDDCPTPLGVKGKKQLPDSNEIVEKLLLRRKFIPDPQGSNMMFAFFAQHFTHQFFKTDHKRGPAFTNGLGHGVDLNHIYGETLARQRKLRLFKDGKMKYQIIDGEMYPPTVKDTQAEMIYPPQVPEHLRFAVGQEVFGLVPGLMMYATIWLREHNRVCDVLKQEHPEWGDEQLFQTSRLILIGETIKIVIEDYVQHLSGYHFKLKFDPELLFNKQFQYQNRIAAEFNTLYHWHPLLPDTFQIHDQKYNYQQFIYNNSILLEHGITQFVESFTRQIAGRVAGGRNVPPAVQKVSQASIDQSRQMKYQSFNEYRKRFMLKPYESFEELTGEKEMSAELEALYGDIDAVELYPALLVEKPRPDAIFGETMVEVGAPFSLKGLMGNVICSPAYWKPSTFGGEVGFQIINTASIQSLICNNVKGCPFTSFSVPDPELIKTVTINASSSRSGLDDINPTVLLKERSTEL
The data set can be described thus: Inhibition of COX2 in human whole blood assessed as PGE2 biosynthesis after 24 hrs by EIA. It is filed as tissue-based.

The target of data set [2] is Prostaglandin G/H synthase 1 (Homo sapiens, UniProt P23219). The data set can be described thus: Inhibition of COX1 in human whole blood assessed as TXB2 biosynthesis after 24 hrs by EIA. The data set is classed as tissue-based. The gist of the method: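 IC50 taken from a four-parameter logistic fit of dose-response curves. Ratio is COX-1 IC50 / COX-2 IC50. Mean ± SEM, n = 3.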

The subject of data set [3] is Rattus norvegicus. The data set can be described thus: Antiinflammatory activity against Wistar rat assessed as decrease in gastric level of PGE2 at 52 to 65 mg/kg, po. Particulars: Stomach. It is filed as functional, organism-based. The gist of the method:
(§1)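 Rats dosed orally (low or high dose); stomachs removed 8 h later and gastric PGE₂ level measured by EIA. Mean ± SEM, n = 3, compared with vehicle.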

The test system of data set [4] is Rattus norvegicus. The data set can be described thus: Antiinflammatory activity in rat assessed as inhibition of carrageenan-induced paw edema at 13 mg/kg, po administered 1 hr before carrageenan challenge measured after 3 to 6 hrs. It is filed as functional, organism-based. Also on record: dose 13 mg/kg. The gist of the method: (§2)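 Oral dosing of rats 1 h before intradermal injection of 1% carrageenan into the left hindpaw. Paw edema measured 3 h and 6 h after carrageenan. Mean ± SEM, n = 3-4, compared with vehicle.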
(In general: The carrageenan paw model is a standard test of acute inflammation.)

Data set [5] can be described thus: Membrane permeabilization activity in calcein-loaded liposome assessed as calcein release at […] by fluorescence assay. The data set is classed as physicochemical. Particulars: artificial membrane. The gist of the method:
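Calcein-loaded liposomes exposed to compound; release of self-quenched calcein into the medium read as a rise in fluorescence. Triton X-100 (10 μM) defined 100% permeabilization. Mean ± SEM, n = 3.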

Data set [6] relates to Rattus norvegicus. The data set can be described thus: Toxicity in Wistar rat assessed as gastric lesion at 52 to 65 mg/kg, po. Also on record: dose 52-65 mg/kg, route oral. Particulars: in vivo. It is filed as organism-based, Stomach. The gist of the method:
(§3)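 Rats dosed orally (low or high dose); stomachs removed 8 h after dosing and scored for hemorrhagic damage to give a lesion index. Mean ± SEM, n = 3.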

Data set [7] concerns Rattus norvegicus. The data set can be described thus: Toxicity in Wistar rat assessed as gastric lesion at 43 to 53 mg/kg, po. The data set is classed as organism-based, Stomach. Set-up: dose 43-53 mg/kg, route oral. Particulars: in vivo. The gist of the method: as §3
The test system of data set [8] is Rattus norvegicus. The data set can be described thus: Antiinflammatory activity against Wistar rat assessed as decrease in gastric level of PGE2 at 43 to 53 mg/kg, po. It is filed as functional, organism-based. Particulars: Stomach. The gist of the method: as §1
Data set [9] deals with Rattus norvegicus. The data set can be described thus: Antiinflammatory activity in rat assessed as inhibition of carrageenan-induced paw edema at 11 mg/kg, po administered 1 hr before carrageenan challenge measured after 3 to 6 hrs. It is filed as functional, organism-based. Also on record: dose 11 mg/kg. The gist of the method: as §2
Data set [10] deals with Rattus norvegicus. The data set can be described thus: Toxicity in Wistar rat assessed as gastric lesion at 40 to 50 mg/kg, po. The data set is classed as organism-based, Stomach. Set-up: dose 40-50 mg/kg, route oral. Particulars: in vivo. The gist of the method: as §3
Data set [11] relates to Rattus norvegicus. The data set can be described thus: Antiinflammatory activity against Wistar rat assessed as decrease in gastric level of PGE2 at 40 to 50 mg/kg, po. The data set is classed as functional, organism-based. The following applies: Stomach. The gist of the method: as §1
In data set [12] the test system is Rattus norvegicus. The data set can be described thus: Antiinflammatory activity in rat assessed as inhibition of carrageenan-induced paw edema at 10 mg/kg, po administered 1 hr before carrageenan challenge measured after 3 to 6 hrs. The data set is classed as functional, organism-based. Set-up: dose 10 mg/kg. The gist of the method: as §2

Sequence of Prostaglandin G/H synthase 1 (P23219 whole entry): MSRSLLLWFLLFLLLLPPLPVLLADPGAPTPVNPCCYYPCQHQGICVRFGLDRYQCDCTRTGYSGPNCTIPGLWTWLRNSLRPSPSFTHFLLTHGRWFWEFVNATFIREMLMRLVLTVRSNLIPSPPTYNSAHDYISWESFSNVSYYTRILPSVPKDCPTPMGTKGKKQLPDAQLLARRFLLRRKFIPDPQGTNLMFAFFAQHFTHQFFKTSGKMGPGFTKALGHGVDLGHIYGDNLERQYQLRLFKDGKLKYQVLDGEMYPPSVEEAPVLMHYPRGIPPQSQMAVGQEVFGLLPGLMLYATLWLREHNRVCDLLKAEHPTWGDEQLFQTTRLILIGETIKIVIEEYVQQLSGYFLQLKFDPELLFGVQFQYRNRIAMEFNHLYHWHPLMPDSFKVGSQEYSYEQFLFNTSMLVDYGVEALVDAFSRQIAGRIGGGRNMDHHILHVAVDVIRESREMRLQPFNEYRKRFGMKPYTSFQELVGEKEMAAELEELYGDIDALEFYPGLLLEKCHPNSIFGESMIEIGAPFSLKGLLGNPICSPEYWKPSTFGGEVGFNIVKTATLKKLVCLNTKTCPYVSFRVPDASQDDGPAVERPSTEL

For the molecule `CC(C(=O)O)c1ccc(C[C@@H]2CCC[C@@H]2O)cc1F` (relative stereo), in the data set filed under Homo sapiens, the Ratio IC50 worked out at 0.2. Further, the IC50 in data set [1] is 48 µM; in data set [2] it was 7.7 µM.

`CC(C(=O)O)c1ccc(C[C@@H]2CCC[C@@H]2O)cc1Br` (relative stereo): the Ratio IC50 in the data set filed under Homo sapiens stood at 0.2. Besides, the IC50 in data set [1] stood at 34 µM; in [2] it was 7.2 µM.

Consider `CC(C(=O)O)c1ccc(C[C@H]2CCC[C@@H]2O)cc1F` (relative stereo), for which the Ratio IC50 in the data set filed under Homo sapiens came to 0.4. Besides, the results for the IC50 in data set [1] and in data set [2] were 3.1 µM and 0.6 µM, respectively.

With `CC(C(=O)O)c1ccc(C[C@H]2CCC[C@@H]2O)cc1Br` (relative stereo), the Ratio IC50 in the data set filed under Homo sapiens came to 0.3. The IC50 in data set [1] came out at 8.5 µM; in data set [2] it was 2.2 µM.

Take `CC(C(=O)[O-])c1ccc(CC2CCCC2=O)cc1Br.[Na+]` (stereo not drawn) [BROMOLOXOPROFEN]: the Ratio IC50 in the data set filed under Homo sapiens turned out to be 0.5. The outcome with Rattus norvegicus [3] and with Rattus norvegicus [4] was Active. For the same molecule, the IC50 in [1] stood at 65.3 µM; in [2] it was 30.3 µM. The Activity entry in [5] was “Not Active”; in the data set on Rattus norvegicus [6], “Toxic”.

Take `CC(C(=O)[O-])c1ccc(CC2CCCC2=O)cc1F.[Na+]` (stereo not drawn) [FLUORO LOXOPROFEN]: the Activity entry is recorded as “Toxic” in the data set with Rattus norvegicus [7] and “Not Active” in data set [5]. Also, the result with Rattus norvegicus [8] and in the data set on Rattus norvegicus [9] was Active. The Ratio IC50 in the data set listed under Homo sapiens was determined as 2.5. Besides, the half-inhibitory concentration (IC50) in data set [1] stood at 14.3 µM; in data set [2] it was 24.2 µM.

`CC(C(=O)[O-])c1ccc(CC2CCCC2=O)cc1.[Na+]` (stereo not drawn) [LOXOPROFEN SODIUM]: the Ratio IC50 in the data set filed under Homo sapiens was 2.5. The Activity result is given as “Toxic” in the data set with Rattus norvegicus [10] and “Active” in data set [5]. Further, the IC50 in data set [1] came to 10.1 µM; in data set [2] it was 23.5 µM. Also, the outcome with Rattus norvegicus [11] and in the data set on Rattus norvegicus [12] was Active.
